Test results published in ChEMBL document CHEMBL5032515, “Dual Role of Phenyl Amides from Hempseed on BACE 1, PPARγ, and PGC-1α in N2a-APP Cells” (J Nat Prod, 2021).
Activity calls are given as the source filed them. No cut-off for these calls is given here.

What was measured:
[1] = Permeability of compound assessed as retention time by PAMPA-BBB assay; type: ADME
In short: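 Qualitative PAMPA-BBB. The donor solution was 200 μg/mL (final) in 0.01 M PBS pH 7.4, made from a stock in 50% EtOH. The filter was coated with brain polar lipid plus cholesterol in n-dodecane, and the acceptor held PBS. Plates were incubated 4 h at 37 °C. Donor and acceptor solutions were analysed by UHPLC-UV (200–400 nm) in triplicate, and compounds were identified by retention time.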

N2a [2] = assay: Cytotoxicity against mouse N2a-APP cells assessed as cell viability at 0.03 to 0.08 uM measured after 24 hrs by MTT assay; type: functional, cell-based; conditions: dose 0.03-0.08 µM
In short: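 N2a-APP cells were seeded at 1 × 10^4 cells/well and exposed for 24 h to 0.03–0.08 μM, with medium-alone controls. MTT (1 mg/mL) was added for 2 h at 37 °C and the formazan was dissolved in DMSO. Absorbance was read at 570 nm, corrected at 650 nm. Survival is given as % of untreated cells; mean ± SD, one-way ANOVA.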

N2a [3] = assay: Antialzheimer activity in mouse N2a-APP cells assessed as reduction of BACE-1 expression at 0.03 to 0.08 uM measured after 24 hrs by RT-qPCR method; type: functional, cell-based; conditions: dose 0.03-0.08 µM
In short: (§1)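 Mutant APP-overexpressing N2a cells were grown in DMEM with 10% FBS and L-glutamine at 37 °C in 5% CO2. They were seeded in six-well plates at 5 × 10^5/mL (24 h) or 5 × 10^5/2 mL (48 h) and treated at 0.03–0.08 μM. Controls were pioglitazone 14 μM and medium alone. SYBR green qPCR used 20 ng cDNA, GAPDH/18S references and triplicate reactions; 2^−ΔΔCt; mean ± SD, n = 3.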

N2a [4] = assay: Antialzheimer activity in mouse N2a-APP cells assessed as reduction of BACE-1 expression at 0.03 to 0.08 uM measured after 48 hrs by RT-qPCR method; type: functional, cell-based; conditions: dose 0.03-0.08 µM; in short: as §1
N2a [5] = assay: Antialzheimer activity in mouse N2a-APP cells assessed as increase of […] expression at 0.03 to 0.08 uM measured after 24 hrs by RT-qPCR method; type: functional, cell-based; conditions: dose 0.03-0.08 µM; in short: as §1
N2a [6] = assay: Antialzheimer activity in mouse N2a-APP cells assessed as increase of […] expression at 0.03 to 0.08 uM measured after 48 hrs by RT-qPCR method; type: functional, cell-based; conditions: dose 0.03-0.08 µM; in short: as §1
N2a [7] = assay: Antialzheimer activity in mouse N2a-APP cells assessed as up-regulation of PGC-1alpha expression at 0.03 to 0.08 uM measured after 24 to 48 hrs by RT-qPCR method; type: functional, cell-based; conditions: dose 0.03-0.08 µM, time 24-48 hrs; in short: as §1
N2a [8] = assay: Cytotoxicity against mouse N2a-APP cells assessed as cell viability at 0.03 to 0.08 uM measured after 24 hrs by MTT assay; conditions: dose 0.03-0.08 µM
N2a [9] = assay: Antialzheimer activity in mouse N2a-APP cells assessed as effect on […] expression at 0.03 to 0.08 uM measured after 24 to 48 hrs by RT-qPCR method; type: functional, cell-based; conditions: dose 0.03-0.08 µM, time 24-48 hrs; in short: as §1

| Retention_time [1] [min] | Structure (SMILES) | Activity (N2a [2]) | Activity (N2a [3]) | Activity (N2a [4]) | Activity (N2a [5]) | Activity (N2a [6]) | Activity (N2a [7]) | Activity (N2a [8]) | Activity (N2a [9]) |
| --- | --- | --- | --- | --- | --- | --- | --- | --- | --- |
| 28.42 | COc1cc(/C=C/C(=O)NCCc2ccc(O)cc2)ccc1O [N-TRANS-FERULOYL TYRAMINE] |  |  |  |  |  |  |  |  |
| 24.08 | O=C(/C=C/c1ccc(O)c(O)c1)NCCc1ccc(O)cc1 | inactive | Active | Active | Active | Active | Active | inactive |  |
| 27.32 | O=C(/C=C/c1ccc(O)cc1)NCCc1ccc(O)cc1 [N-P-COUMAROYL TYRAMINE] | inactive |  |  |  |  |  | inactive | inactive |
| 28.07 | O=C(NCCc1ccc(O)cc1)c1cc2cc(O)c(O)cc2c(-c2ccc(O)c(O)c2)c1C(=O)NCCc1ccc(O)cc1 |  |  |  |  |  |  |  |  |
